Measured values as given in ChEMBL document CHEMBL4706631, “Potent and Selective Mitogen-Activated Protein Kinase Kinase 1/2 (MEK1/2) Heterobifunctional Small-molecule Degraders” (J Med Chem, 2020).
The source made the active and inactive calls. The rule behind the calls is not given here.

What was measured:
HT-29 [1] = experiment: Antiproliferative activity against human HT-29 cells incubated for 3 days by WST8 assay; format: functional; conditions: HT-29, 72 h, time 3 day
HT-29 [2] = experiment: Inhibition of ERK phosphorylation in human HT-29 cells at 0.3 to 3 uM incubated for 24 hrs by Western blot analysis; format: cell-based; conditions: dose 0.3-3 µM
NCI-H3122 [3] = experiment: Antiproliferative activity against human NCI-H3122 cells at 0.014 to 3.33 uM incubated for 3 days by WST8 assay; format: functional, cell-based; conditions: dose 0.014-3.33 µM, time 3.0 day
Procedure, shortened: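 NCI-H3122 cells were exposed to serial compound dilutions for 3 days, with WST-8 live-cell readout. Each concentration was run in triplicate. Student's t-test per concentration versus DMSO.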

HT-29 [4] = experiment: Inhibition of colony formation in human HT-29 cells at 10 to 100 nM incubated for 10 days by crystal violet staining based assay; format: functional, cell-based; conditions: dose 10-100 nM, time 10.0 day
Procedure, shortened: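 HT-29 clonogenic assay: cells were exposed to compounds for 10 days, then fixed and stained with crystal violet. Two independent experiments.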

SU-DHL-1 = experiment: Inhibition of ERK phosphorylation in human SU-DHL-1 cells at 0.3 to 3 uM and incubated for 24 hrs by Western blot analysis; format: cell-based; conditions: dose 0.3-3 µM
Procedure, shortened: (§1)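 H3122 and SU-DHL-1 cells were treated with compounds, and MEK1/2, pMEK and pERK were assessed by Western blot of lysates.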

NCI-H3122 [5] = experiment: Inhibition of ERK phosphorylation in human NCI-H3122 cells at 0.3 to 3 uM and incubated for 24 hrs by Western blot analysis; format: cell-based; conditions: dose 0.3-3 µM; procedure, shortened: as §1

Structure (SMILES)	GI50 (HT-29 [1]) [nM]	further results
O=C1CCC(N2C(=O)c3ccc(NCCCCCCNCCCONC(=O)c4ccc(F)c(F)c4Nc4ccc(I)cc4F)cc3C2=O)C(=O)N1 (stereo not given)	1100	–
Cc1ncsc1-c1ccc(CNC(=O)[C@@H]2C[C@@H](O)CN2C(=O)[C@@H](NC(=O)CNCCCONC(=O)c2ccc(F)c(F)c2Nc2ccc(I)cc2F)C(C)(C)C)cc1	1800	–
O=C1CCC(N2C(=O)c3cccc(NCCOCCOCCOCCOCCOCCNCCCONC(=O)c4ccc(F)c(F)c4Nc4ccc(I)cc4F)c3C2=O)C(=O)N1 (stereo not given)	600	–
Cc1ncsc1-c1ccc(CNC(=O)[C@@H]2C[C@@H](O)CN2C(=O)[C@@H](NC(=O)COCCOCCNCCCONC(=O)c2ccc(F)c(F)c2Nc2ccc(I)cc2F)C(C)(C)C)cc1	1600	–
O=C1CCC(N2C(=O)c3cccc(NCCCCCCNCCCONC(=O)c4ccc(F)c(F)c4Nc4ccc(I)cc4F)c3C2=O)C(=O)N1 (stereo not given)	3800	–
O=C1CCC(N2C(=O)c3ccc(NCCCCCCCNCCCONC(=O)c4ccc(F)c(F)c4Nc4ccc(I)cc4F)cc3C2=O)C(=O)N1 (stereo not given)	500	–
O=C1CCC(N2C(=O)c3cccc(NCCOCCOCCOCCOCCNCCCONC(=O)c4ccc(F)c(F)c4Nc4ccc(I)cc4F)c3C2=O)C(=O)N1 (stereo not given)	600	–
O=C1CCC(N2C(=O)c3cccc(NCCCCNCCCONC(=O)c4ccc(F)c(F)c4Nc4ccc(I)cc4F)c3C2=O)C(=O)N1 (stereo not given)	1900	–
Cc1ncsc1-c1ccc(CNC(=O)[C@@H]2C[C@@H](O)CN2C(=O)[C@@H](NC(=O)CCCCCCCCNCCCONC(=O)c2ccc(F)c(F)c2Nc2ccc(I)cc2F)C(C)(C)C)cc1	600	–
Cc1ncsc1-c1ccc([C@H](C)NC(=O)[C@@H]2C[C@@H](O)CN2C(=O)[C@@H](NC(=O)CCCCCCCCCNCCCCONC(=O)c2ccc(F)c(F)c2Nc2ccc(I)cc2F)C(C)(C)C)cc1	55	–
Cc1ncsc1-c1ccc(CNC(=O)[C@@H]2C[C@@H](O)CN2C(=O)[C@@H](NC(=O)COCCNCCCONC(=O)c2ccc(F)c(F)c2Nc2ccc(I)cc2F)C(C)(C)C)cc1	4000	–
Cc1ncsc1-c1ccc(CNC(=O)[C@@H]2C[C@@H](O)CN2C(=O)[C@@H](NC(=O)CCOCCOCCOCCNCCCONC(=O)c2ccc(F)c(F)c2Nc2ccc(I)cc2F)C(C)(C)C)cc1	3300	–
O=C1CCC(N2C(=O)c3ccc(NCCOCCOCCNCCCONC(=O)c4ccc(F)c(F)c4Nc4ccc(I)cc4F)cc3C2=O)C(=O)N1 (stereo not given)	1100	–
Cc1ncsc1-c1ccc([C@H](C)NC(=O)[C@H]2C[C@H](O)CN2C(=O)[C@@H](NC(=O)CCCCCCCCCCN(C)CCCONC(=O)c2ccc(F)c(F)c2Nc2ccc(I)cc2F)C(C)(C)C)cc1	–	inhibition (HT-29 [2]): inactive; Activity (NCI-H3122 [3]): inactive; inhibition (HT-29 [4]): inactive; inhibition (SU-DHL-1): inactive; inhibition (NCI-H3122 [5]): inactive
O=C1CCC(N2C(=O)c3ccc(NCCCCCCCCNCCCONC(=O)c4ccc(F)c(F)c4Nc4ccc(I)cc4F)cc3C2=O)C(=O)N1 (stereo not given)	300	–
O=C1CCC(N2C(=O)c3ccc(NCCOCCNCCCONC(=O)c4ccc(F)c(F)c4Nc4ccc(I)cc4F)cc3C2=O)C(=O)N1 (stereo not given)	1400	–
O=C1CCC(N2C(=O)c3ccc(NCCCNCCCONC(=O)c4ccc(F)c(F)c4Nc4ccc(I)cc4F)cc3C2=O)C(=O)N1 (stereo not given)	500	–
Cc1ncsc1-c1ccc(CNC(=O)[C@@H]2C[C@@H](O)CN2C(=O)[C@@H](NC(=O)CCCCCCCNCCCONC(=O)c2ccc(F)c(F)c2Nc2ccc(I)cc2F)C(C)(C)C)cc1	500	–
O=C1CCC(N2C(=O)c3cccc(NCCOCCOCCNCCCONC(=O)c4ccc(F)c(F)c4Nc4ccc(I)cc4F)c3C2=O)C(=O)N1 (stereo not given)	1300	–
O=C1CCC(N2C(=O)c3cccc(NCCCCCCCCNCCCONC(=O)c4ccc(F)c(F)c4Nc4ccc(I)cc4F)c3C2=O)C(=O)N1 (stereo not given)	3500	–
O=C1CCC(N2C(=O)c3cccc(NCCNCCCONC(=O)c4ccc(F)c(F)c4Nc4ccc(I)cc4F)c3C2=O)C(=O)N1 (stereo not given)	400	–
Cc1ncsc1-c1ccc(CNC(=O)[C@@H]2C[C@@H](O)CN2C(=O)[C@@H](NC(=O)CCCNCCCONC(=O)c2ccc(F)c(F)c2Nc2ccc(I)cc2F)C(C)(C)C)cc1	3100	–
FC(F)c1nc2ccccc2n1-c1nc(N2CCOCC2)nc(N2CCOCC2)n1 [ZSTK-474]	300	–

Structure (SMILES)	GI50 (HT-29 [1]) [nM]	further results
Cc1ncsc1-c1ccc(CNC(=O)[C@@H]2C[C@@H](O)CN2C(=O)[C@@H](NC(=O)CCOCCOCCNCCCONC(=O)c2ccc(F)c(F)c2Nc2ccc(I)cc2F)C(C)(C)C)cc1	1600	–
Cc1ncsc1-c1ccc([C@H](C)NC(=O)[C@@H]2C[C@@H](O)CN2C(=O)[C@@H](NC(=O)CCCCCCCCCNCCCONC(=O)c2ccc(F)c(F)c2Nc2ccc(I)cc2F)C(C)(C)C)cc1	240	–
Cc1ncsc1-c1ccc(CNC(=O)[C@@H]2C[C@@H](O)CN2C(=O)[C@@H](NC(=O)CCCCCCCCCCNCCCONC(=O)c2ccc(F)c(F)c2Nc2ccc(I)cc2F)C(C)(C)C)cc1	400	–
O=C1CCC(N2C(=O)c3ccc(NCCOCCOCCOCCOCCNCCCONC(=O)c4ccc(F)c(F)c4Nc4ccc(I)cc4F)cc3C2=O)C(=O)N1 (stereo not given)	500	–
O=C1CCC(N2C(=O)c3ccc(NCCCCCNCCCONC(=O)c4ccc(F)c(F)c4Nc4ccc(I)cc4F)cc3C2=O)C(=O)N1 (stereo not given)	500	–
O=C1CCC(N2C(=O)c3ccc(NCCOCCOCCOCCNCCCONC(=O)c4ccc(F)c(F)c4Nc4ccc(I)cc4F)cc3C2=O)C(=O)N1 (stereo not given)	1500	–
O=C1CCC(N2C(=O)c3ccc(NCCCCNCCCONC(=O)c4ccc(F)c(F)c4Nc4ccc(I)cc4F)cc3C2=O)C(=O)N1 (stereo not given)	1000	–
Cc1ncsc1-c1ccc(CNC(=O)[C@@H]2C[C@@H](O)CN2C(=O)[C@@H](NC(=O)CCCCCNCCCONC(=O)c2ccc(F)c(F)c2Nc2ccc(I)cc2F)C(C)(C)C)cc1	2100	–
O=C1CCC(N2C(=O)c3cccc(NCCOCCOCCOCCNCCCONC(=O)c4ccc(F)c(F)c4Nc4ccc(I)cc4F)c3C2=O)C(=O)N1 (stereo not given)	800	–
CCCS(=O)(=O)Nc1ccc(F)c(C(=O)c2c[nH]c3ncc(-c4ccc(Cl)cc4)cc23)c1F [VEMURAFENIB]	100	–
Cc1ncsc1-c1ccc(CNC(=O)[C@@H]2C[C@@H](O)CN2C(=O)[C@@H](NC(=O)CCNCCCONC(=O)c2ccc(F)c(F)c2Nc2ccc(I)cc2F)C(C)(C)C)cc1	5000	–
O=C1CCC(N2C(=O)c3cccc(NCCCCCNCCCONC(=O)c4ccc(F)c(F)c4Nc4ccc(I)cc4F)c3C2=O)C(=O)N1 (stereo not given)	1800	–
Cc1ncsc1-c1ccc(CNC(=O)[C@@H]2C[C@@H](O)CN2C(=O)[C@@H](NC(=O)CCCCCCNCCCONC(=O)c2ccc(F)c(F)c2Nc2ccc(I)cc2F)C(C)(C)C)cc1	1400	–
Cc1ncsc1-c1ccc(CNC(=O)[C@@H]2C[C@@H](O)CN2C(=O)[C@@H](NC(=O)CCOCCOCCOCCOCCNCCCONC(=O)c2ccc(F)c(F)c2Nc2ccc(I)cc2F)C(C)(C)C)cc1	1700	–
O=C1CCC(N2C(=O)c3cccc(NCCCCCCCNCCCONC(=O)c4ccc(F)c(F)c4Nc4ccc(I)cc4F)c3C2=O)C(=O)N1 (stereo not given)	4500	–
Cc1ncsc1-c1ccc([C@H](C)NC(=O)[C@@H]2C[C@@H](O)CN2C(=O)[C@@H](NC(=O)CCCCCCCCCCNCCCCONC(=O)c2ccc(F)c(F)c2Nc2ccc(I)cc2F)C(C)(C)C)cc1	43	–
Cc1ncsc1-c1ccc(CNC(=O)[C@@H]2C[C@@H](O)CN2C(=O)[C@@H](NC(=O)CCCCCCCCCNCCCONC(=O)c2ccc(F)c(F)c2Nc2ccc(I)cc2F)C(C)(C)C)cc1	500	–
Cc1ncsc1-c1ccc([C@H](C)NC(=O)[C@@H]2C[C@@H](O)CN2C(=O)[C@@H](NC(=O)CCCCCCCCCCCNCCCONC(=O)c2ccc(F)c(F)c2Nc2ccc(I)cc2F)C(C)(C)C)cc1	99	–
Cc1ncsc1-c1ccc(CNC(=O)[C@@H]2C[C@@H](O)CN2C(=O)[C@@H](NC(=O)CCOCCNCCCONC(=O)c2ccc(F)c(F)c2Nc2ccc(I)cc2F)C(C)(C)C)cc1	4800	–
Cc1ncsc1-c1ccc(CNC(=O)[C@@H]2C[C@@H](O)CN2C(=O)[C@@H](NC(=O)CCCCNCCCONC(=O)c2ccc(F)c(F)c2Nc2ccc(I)cc2F)C(C)(C)C)cc1	3000	–
O=C1CCC(N2C(=O)c3cccc(NCCOCCNCCCONC(=O)c4ccc(F)c(F)c4Nc4ccc(I)cc4F)c3C2=O)C(=O)N1 (stereo not given)	1200	–
Cc1ncsc1-c1ccc(CNC(=O)[C@@H]2C[C@@H](O)CN2C(=O)[C@@H](NC(=O)COCCOCCOCCNCCCONC(=O)c2ccc(F)c(F)c2Nc2ccc(I)cc2F)C(C)(C)C)cc1	1300	–
O=C1CCC(N2C(=O)c3cccc(NCCCNCCCONC(=O)c4ccc(F)c(F)c4Nc4ccc(I)cc4F)c3C2=O)C(=O)N1 (stereo not given)	1100	–
